Experimental findings from ChEMBL document CHEMBL4219033, “Anticancer activity profiling of parthenolide analogs generated via P450-mediated chemoenzymatic synthesis” (2018) are described below.

What all share (format): functional
For test [1], the system named is HCT-116. Kind of test: Cytotoxicity against human HCT116 cells assessed as cell viability after 24 hrs by MTT assay. The following applies: HCT-116, 24 h, read-out: LC50 (the source's name). The gist of the method: (§1)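 Adherent cells grown in DMEM with 10% FBS and penicillin-streptomycin, dissociated with Accutase, seeded at 500–10,000 cells/well and held 15 h before treatment. Compounds diluted from 10 mM DMSO stocks, final 1% DMSO, for 24 h at 37 °C, 5% CO2. Medium replaced with 1 mg/ml MTT for 3 h, formazan dissolved in DMSO, OD 550 nm. LC50 from dose-response curves normalized to 1% DMSO vehicle.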
On the technique in general: Formazan colour is commonly taken as a measure of viable cells.

The subject of test [2] is JeKo-1. Kind of test: Cytotoxicity against human JeKo1 cells assessed as cell viability at 2 uM after 24 hrs by MTT assay relative to control. The following applies: JeKo-1, 24 h, read-out: Activity. The gist of the method: (§2)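 Suspension lines grown in α-MEM plus 10% FBS and penicillin-streptomycin, 37 °C, 5% CO2. Seeded at 30,000 cells/well in phenol-red-free α-MEM and rested 15 h. Exposed to 10 µM, or 2 µM in the lower-dose repeat, at 1% DMSO final for 24 h. 5 mg/ml MTT added directly for 3 h at 37 °C. Plates spun, formazan dissolved in DMSO, OD read at 550 nm. Viability relative to vehicle.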

Test [3] concerns MDA-MB-231. Nature of the test: Cytotoxicity against human MDA-MB-231 cells assessed as cell viability at 10 uM after 24 hrs by MTT assay relative to control. Conditions: MDA-MB-231, 24 h, read-out: Activity. The gist of the method: (§3)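 Adherent lines in DMEM plus 10% FBS and penicillin-streptomycin, 37 °C, 5% CO2, lifted with Accutase. Seeded at 500–10,000 cells/well and rested 15 h. Compounds from 10 mM DMSO stocks dosed at 10 µM final, 1% DMSO final, n = 5, for 24 h. Medium then swapped for 1 mg/ml MTT in phenol-red-free medium for 3 h at 37 °C. Formazan dissolved in DMSO, OD read at 550 nm. Viability normalised to 1% DMSO vehicle control.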

Test [4] has as its system PC-3. Kind of test: Cytotoxicity against human PC3 cells assessed as cell viability at 10 uM after 24 hrs by MTT assay relative to control. Conditions: PC-3, 24 h, read-out: Activity. The gist of the method: as §3
Test [5] relates to HCT-116. Nature of the test: Cytotoxicity against human HCT116 cells assessed as cell viability at 10 uM after 24 hrs by MTT assay relative to control. Conditions: HCT-116, 24 h, read-out: Activity. The method, boiled down: as §3
The test system of test [6] is Jurkat. Nature of the test: Cytotoxicity against human Jurkat cells assessed as cell viability at 2 uM after 24 hrs by MTT assay relative to control. Conditions: read-out: Activity. The method, boiled down:
as §2

In test [7] the test system is HeLa. Kind of test: Cytotoxicity against human HeLa cells assessed as cell viability after 24 hrs by MTT assay. The following applies: read-out: LC50 (the source's name). The gist of the method:
as §1

Test [8] relates to JeKo-1. Nature of the test: Cytotoxicity against human JeKo1 cells assessed as cell viability at 10 uM after 24 hrs by MTT assay relative to control. Conditions: JeKo-1, 24 h, read-out: Activity. The method, boiled down: as §2
Test [9] relates to Jurkat. Kind of test: Cytotoxicity against human Jurkat cells assessed as cell viability at 10 uM after 24 hrs by MTT assay relative to control. The following applies: read-out: Activity. The method, boiled down:
as §2

For test [10], the system named is SJSA-1. Kind of test: Cytotoxicity against human SJSA1 cells assessed as cell viability at 10 uM after 24 hrs by MTT assay relative to control. Conditions: SJSA-1, 24 h, read-out: Activity. The method, boiled down: as §3
A further test deals with SK-MEL-2. Nature of the test: Cytotoxicity against human SK-MEL-2 cells assessed as cell viability at 10 uM after 24 hrs by MTT assay relative to control. The following applies: SK-MEL-2, 24 h, read-out: Activity. The method, boiled down: as §3
Test [11] has as its system SK-N-MC. Nature of the test: Cytotoxicity against human SK-N-MC cells assessed as cell viability after 24 hrs by MTT assay. Conditions: read-out: LC50 (the source's name). The method, boiled down:
as §1

Test [12] concerns HeLa. Nature of the test: Cytotoxicity against human HeLa cells assessed as cell viability at 10 uM after 24 hrs by MTT assay relative to control. The following applies: read-out: Activity. The method, boiled down:
as §3

Another test relates to A549. Kind of test: Cytotoxicity against human A549 cells assessed as cell viability at 10 uM after 24 hrs by MTT assay relative to control. Conditions: A549, 24 h, read-out: Activity. The method, boiled down:
as §3

Test [13] concerns SK-N-MC. Nature of the test: Cytotoxicity against human SK-N-MC cells assessed as cell viability at 10 uM after 24 hrs by MTT assay relative to control. The following applies: read-out: Activity. The method, boiled down:
as §3

Test [14] concerns SJSA-1. Kind of test: Cytotoxicity against human SJSA1 cells assessed as cell viability after 24 hrs by MTT assay. The following applies: SJSA-1, 24 h, read-out: LC50 (the source's name). The method, boiled down:
as §1

Test [15] relates to PC-3. Nature of the test: Cytotoxicity against human PC3 cells assessed as cell viability after 24 hrs by MTT assay. Conditions: PC-3, 24 h, read-out: LC50 (the source's name). The method, boiled down:
as §1

The subject of test [16] is JeKo-1. Kind of test: Cytotoxicity against human JeKo1 cells assessed as cell viability after 24 hrs by MTT assay. The following applies: JeKo-1, 24 h, read-out: LC50 (the source's name). The gist of the method:
(§4)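 Suspension cells grown in α-MEM with 10% FBS and penicillin-streptomycin, seeded at 30,000 cells/well in phenol red-free medium and held 15 h before treatment. Compounds diluted from 10 mM DMSO stocks, final 1% DMSO, for 24 h. MTT (5 mg/ml stock) added directly for 3 h at 37 °C, then centrifugation, DMSO solubilization, OD 550 nm. LC50 from dose-response curves normalized to vehicle.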

Test [17] concerns Jurkat. Kind of test: Cytotoxicity against human Jurkat cells assessed as cell viability after 24 hrs by MTT assay. Conditions: read-out: LC50 (the source's name). The gist of the method:
as §4

Test [18] deals with MDA-MB-231. Nature of the test: Cytotoxicity against human MDA-MB-231 cells assessed as cell viability after 24 hrs by MTT assay. The following applies: MDA-MB-231, 24 h, read-out: LC50 (the source's name). The gist of the method:
as §1

Consider `C=C1C(=O)O[C@@H]2[C@H]3O[C@]3(C)CC/C=C(/COC(=O)c3ccc(C(F)(F)F)cc3C(F)(F)F)CC[C@@H]12`, for which the CC50 was found to be 8.2 µM in the test on HCT-116 [1]; 2.9 µM in the test on HeLa [7]; 5.6 µM with SK-N-MC [11]; 7.7 µM with SJSA-1 [14]; 6.7 µM with PC-3 [15]. In addition, the values for the viability at 2 µM in the test with JeKo-1 [2] and in the test on Jurkat [6] were 80.9% and 89%, respectively. The viability at 10 µM is 20.7% in the test on MDA-MB-231 [3]; 4% in the test with PC-3 [4]; 15.1% with HCT-116 [5]; -2.2% in the test with JeKo-1 [8]; 0% with Jurkat [9]; 17.8% with SJSA-1 [10]. For the same compound, the viability at 10 µM was found to be 62% with SK-MEL-2, 11.3% in the test with HeLa [12], 45.1% in the test on A549 and 18.7% in the test with SK-N-MC [13].
With `C=C1C(=O)O[C@@H]2[C@H]3O[C@]3(C)CC/C=C(/COC(=O)Nc3ccc(F)cc3F)CC[C@@H]12`, the viability at 2 µM with JeKo-1 [2] is 78.3%; with Jurkat [6] it was 86.2%. Besides, the viability at 10 µM in the test with MDA-MB-231 [3] was 88.5%; in the test with PC-3 [4], 89.8%; in the test on HCT-116 [5], 33.2%; with JeKo-1 [8], -2.1%; in the test with Jurkat [9] it was 0%; in the test on SJSA-1 [10], 100%. The viability at 10 µM with SK-MEL-2 came out at 84.5%; in the test on HeLa [12], 89.7%; in the test on A549, 70.6%; in the test on SK-N-MC [13] it was 95.6%. The CC50 in the test with JeKo-1 [16] amounted to 6.7 µM.
As for `C=C1C(=O)O[C@@H]2[C@H]3O[C@]3(C)CC/C=C(/COC(=O)Nc3ccc([N+](=O)[O-])cc3)CC[C@@H]12`, the CC50 worked out at 7.8 µM in the test on HCT-116 [1], 1.7 µM in the test with HeLa [7] and 5.7 µM with PC-3 [15]. Further, the viability at 2 µM in the test on JeKo-1 [2] worked out at 80%; in the test on Jurkat [6] it was 79%. Besides, the viability at 10 µM is 41.3% in the test on MDA-MB-231 [3]; 17.7% with PC-3 [4]; 1.6% with HCT-116 [5]; -0.1% in the test on JeKo-1 [8]; 0% in the test on Jurkat [9]; 44.5% in the test on SJSA-1 [10]. Moreover, the viability at 10 µM in the test on SK-MEL-2 turned out to be 40.4%; with HeLa [12], 5.4%; with A549, 60%; with SK-N-MC [13], 23.3%.
With `C=C1C(=O)O[C@@H]2[C@H]3O[C@]3(C)CC/C=C(/C)[C@@H](OC(=O)Nc3cc(C(F)(F)F)cc(C(F)(F)F)c3)C[C@@H]12`, the CC50 with HCT-116 [1] was 7.9 µM; in the test on Jurkat [17] it was 2.8 µM; with JeKo-1 [16], 3.5 µM; in the test with MDA-MB-231 [18] it was 7.2 µM. For the same compound, the viability at 2 µM is 76.4% in the test with JeKo-1 [2] and 68.9% in the test on Jurkat [6]. In addition, the viability at 10 µM with MDA-MB-231 [3] is 16.7%; in the test on PC-3 [4] it was 38.7%; in the test on HCT-116 [5], 10.8%; in the test on JeKo-1 [8] it was -1%; with Jurkat [9] it was 0%; in the test with SJSA-1 [10], 68.2%. Also, the viability at 10 µM came to 57% in the test on SK-MEL-2, 20.2% with HeLa [12], 54.3% in the test on A549 and 18.5% in the test with SK-N-MC [13].
